From ChEMBL document CHEMBL1155751, “Two phenanthraquinones from Dendrobium moniliforme” (J Nat Prod, 2001)
Activity calls are given as the source filed them. The calls are words filed in the database; no cut-off is given here.

Columns and labels:
RAW264.7 [1] = experiment: Antiinflammatory activity in mouse RAW264.7 cells assessed as LPS-induced nitrite levels at 1 uM treated 1 hr before LPS challenge measured after 24 hrs by Griess reaction (Rvb=46.6 +/- 0.4); format: functional
Method in brief: (§1)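 RAW 264.7 cells were seeded at 2 × 10^5 cells/well in DMEM with 5% heat-inactivated FBS, penicillin and streptomycin, and left to adhere overnight. Cells got DMSO or compound at 37 °C for 1 h, then 1 µg/mL LPS (E. coli 0111:B4) for 24 h. Medium nitrite was read by Griess (550 nm, NaNO2 standard), TNF-α by ELISA and PGE2 by EIA. Means ± SEM, N = 3-4.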

RAW264.7 [2] = experiment: Antiinflammatory activity in mouse RAW264.7 cells assessed as inhibition of LPS-induced TNFalpha formation at 1 uM treated 1 hr before LPS challenge measured after 24 hrs by ELISA; format: functional; method in brief: as §1
RAW264.7 [3] = experiment: Antiinflammatory activity in mouse RAW264.7 cells assessed as inhibition of LPS-induced prostaglandin E2 formation at 1 uM treated 1 hr before LPS challenge measured after 24 hrs by EIA; format: functional; method in brief: as §1
RAW264.7 [4] = experiment: Cytotoxicity against mouse RAW264.7 cells assessed as LDH release; format: cell-based
N9 [5] = experiment: Cytotoxicity against mouse N9 cells assessed as LDH release; format: cell-based
Mast cell [6] = experiment: Inhibition of secretagogue-induced histamine release in Sprague-Dawley rat peritoneal mast cells at 30 uM […] secretagogue challenge measured after 15 mins; format: functional; conditions: read-out: INH, in the assay text read “3 mins before” for “30 mins before”
Method in brief: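 Peritoneal mast cells came from exsanguinated Sprague-Dawley rats by heparinized Tyrode's lavage, purified through 38% BSA, and resuspended at (1-1.5) × 10^6 cells/mL in Tyrode's with 0.1% BSA. Supernatant β-glucuronidase was read at 550 nm (phenolphthalein glucuronide, pH 4.5) and histamine by o-phthaldialdehyde fluorescence at 350/450 nm. Release is % of the Triton X-100 total.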

Neutrophil [7] = experiment: Inhibition of secretagogue-induced histamine release in rat neutrophils at 30 uM treated 30 mins before secretagogue challenge measured after 15 mins; format: functional, cell-based
Neutrophil [8] = experiment: Inhibition of secretagogue-induced beta-glucuronidase release in rat neutrophils at 30 uM treated 30 mins before secretagogue challenge measured after 15 mins; format: functional, cell-based
Neutrophil [9] = experiment: Inhibition of secretagogue-induced superoxide anion generation in rat neutrophils at 30 uM treated 30 mins before secretagogue challenge measured after 15 mins; format: functional, cell-based
Mast cell [10] = experiment: Inhibition of secretagogue-induced beta-glucuronidase release in Sprague-Dawley rat peritoneal mast cells at 30 uM treated 3 mins before secretagogue challenge measured after 15 mins
N9 [11] = experiment: Antiinflammatory activity in mouse N9 cells assessed as inhibition of LPS and IFN-gamma-induced TNFalpha formation at 3 uM treated 1 hr before LPS and IFN-gamma challenge measured after 24 hrs by ELISA; conditions: N9, read-out: INH
N9 [12] = experiment: Antiinflammatory activity in mouse N9 cells assessed as inhibition of LPS and IFN-gamma-induced nitrite formation at 3 uM treated 1 hr before LPS and IFN-gamma challenge measured after 24 hrs by Griess reaction; conditions: N9, read-out: INH
Mast cell [13] = experiment: Secretagogue-induced histamine release in Sprague-Dawley rat peritoneal mast cells at 30 uM treated 3 mins before secretagogue challenge measured after 15 mins

Row | SMILES | Activity (RAW264.7 [1]) | inhibition at 1 µM (RAW264.7 [2]) | inhibition at 1 µM (RAW264.7 [3]) | Activity (RAW264.7 [4]) | Activity (N9 [5]) | inhibition at 30 µM (Mast cell [6]) | Activity (Neutrophil [7]) | Activity (Neutrophil [8]) | Activity (Neutrophil [9]) | inhibition at 30 µM (Mast cell [10]) | inhibition at 3 µM (N9 [11]) | inhibition at 3 µM (N9 [12]) | histamine release at 30 µM (Mast cell [13])
1 | COC1=CC(=O)c2ccc3cc(OC)cc(O)c3c2C1=O [DENBINOBIN] | 40.4 µM | 62% | 43% | < 10% | < 10% | 39% | inactive | inactive | inactive | 40% | 70% | 44% | –
2 | CCN(CC)CCCC(C)Nc1c2ccc(Cl)cc2nc2ccc(OC)cc12 (centres undefined) [QUINACRINE] | – | – | – | – | – | – | – | – | – | 8.7% | – | – | 18.4%
